This is a sample that favours compounds with a hit; in the whole collection about 5.2% have one here.
ZTA counter: ZTA (EBV) inhibition in EBNA-1 counter-screen | inhibition, % at 11 µM | P03206 | actives 0.15% (n = 320,000) | ZTA-DNA binding, fluorescence polarization; in the data active = inhibition above about 33%
PfM18AAP inh-1: PfM18AAP inhibitors, malaria aminopeptidase, primary screen, biochemical, QFRET, recombinant enzyme. M18 aspartyl aminopeptidase (Plasmodium falciparum 3D7). H-Glu-NHMec fluorogenic cleavage. inhibition, % at 7.35 µM. actives 1.2% (n = 290,000). AID 1822, 2009;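 active = inhibition above the campaign mean inhibition over all tested compounds plus 3 SD, cut at about 28% in these data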
EBNA-1 inh: EBNA-1 DNA-binding inhibitors, primary screen, biochemical, fluorescence polarization; inhibition, % at 14.8 µM; actives 0.34% (n = 300,000); AID 1950, 2009; in the data active = inhibition above about 28%
HCV NS3 hel inh: inhibitors of HCV NS3 helicase, primary screen, biochemical, Cy5 molecular beacon fluorescence; inhibition, % at 10.9 µM; NS3 helicase DNA unwinding; Hepatitis C virus NS3 helicase; actives 0.56% (n = 290,000); AID 1800, 2009;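 active = inhibition above the mean of all tested compounds plus 3 SD, set per campaign, cut at about 35% in these data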
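test system = hepatitis C virus NS3 helicase domain fragment enzyme | reagent = annealed dual-labelled DNA beacon duplex, ATP-started | times = 1 h at 25 °C | detection = Cy5 fluorescence, 0 and 60 min reads | read-out basis = percent inhibition from t60/t0 fluorescence ratio | control set = DMSO and thioflavine S | replication = one well per compound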
HCV core dimer: inhibitors of HCV core protein dimerization, primary screen, biochemical, TR-FRET, high-throughput. TR-FRET GST/Flag-core106 dimerization, 1536-well. inhibition, % at 5 µM. actives 0.33% (n = 300,000). AID 1899, 2009;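 active = inhibition above the mean of all tested compounds plus 3 SD, set per screening campaign, cut at about 45% in these data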
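Assay system – GST-tagged and Flag-tagged HCV core protein residues 1-106 · Quantity – core106 proteins, GST 13.5 nM and Flag 17 nM · Benchmarks – unlabelled core106 and no-GST-core106 wells · Read-out basis – percent inhibition of core106 dimerization signal · Detection – time-resolved FRET, ex 340 nm, em 617 and 671 nm · Schedule – 4 h at 22.5 °C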
ALR inh: inhibitors of human ALR sulfhydryl oxidase, primary screen, biochemical, H2O2 detection, HRP-luminol luminescence, single point; AID 485317, 2010; actives 3.8% (n = 290,000); inhibition, % (test concentration not listed); purified ALR, DTT oxidation;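 active = mean replicate inhibition above about 79%, with every replicate also reaching it, limit read from the data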
Target sequence (P55789 whole entry, looked up): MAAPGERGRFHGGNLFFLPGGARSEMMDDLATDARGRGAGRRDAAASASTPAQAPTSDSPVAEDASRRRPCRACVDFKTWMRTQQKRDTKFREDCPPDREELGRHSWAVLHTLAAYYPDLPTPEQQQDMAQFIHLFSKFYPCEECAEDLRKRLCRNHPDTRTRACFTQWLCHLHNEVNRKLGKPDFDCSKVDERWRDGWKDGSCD
PfM18AAP inh-2: PfM18AAP inhibitors, malaria aminopeptidase, confirmation, biochemical, QFRET, recombinant enzyme, triplicate; shares compounds with PfM18AAP inh-1; H-Glu-NHMec fluorogenic cleavage; inhibition, % at 7.35 µM; actives 28% (n = 2,400); AID 2170, 2009;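 active = mean inhibition over replicate wells above the hit cutoff set for the earlier primary screen, cut at about 29% in these data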
CTSL1 confirm: cathepsin L1 inhibitors, retest, confirmation, counter-screen for PFM18AAP inhibitor project, biochemical, QFRET, triplicate; shares compounds with PfM18AAP inh-1; 2,400 tested, under 10 active; inhibition, % at 5.96 µM; AID 2178, 2009; purified cathepsin L1, Z-Leu-Arg-MCA fluorescence;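 active = average inhibition across replicates above the hit cutoff set in the earlier primary screen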
Target sequence (P07711 whole entry, looked up): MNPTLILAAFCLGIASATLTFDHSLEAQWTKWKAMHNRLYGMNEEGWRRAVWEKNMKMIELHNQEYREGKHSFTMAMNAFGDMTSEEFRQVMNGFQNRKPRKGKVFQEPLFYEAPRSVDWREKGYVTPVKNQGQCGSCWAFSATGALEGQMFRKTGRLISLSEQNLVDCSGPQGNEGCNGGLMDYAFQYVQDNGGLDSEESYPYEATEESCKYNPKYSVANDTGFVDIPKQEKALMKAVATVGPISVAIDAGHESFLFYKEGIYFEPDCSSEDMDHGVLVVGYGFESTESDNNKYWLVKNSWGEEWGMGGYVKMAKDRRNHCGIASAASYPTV
Each line names hits and unclear results; the compound was inactive in the other large screens (follow-up assays come after a bar, where shown).

CCOC(=O)C1CCCN(C(=O)c2cc(S(=O)(=O)N3CCCCC3)c[nH]2)C1 (centres undefined)	none
CCOc1cc(-c2cc(-c3ccc(N)cc3)nc(N)c2C#N)ccc1O	none (no result: ALR inh)
COc1ccc(OC)c(C2NC(=S)NC3=C2N2CCC3CC2)c1 (centres undefined)	PfM18AAP inh-1 44 (no result: ALR inh) | PfM18AAP inh-2 inactive | CTSL1 confirm inactive
COCCN=c1scc(-c2cccs2)n1/N=C/c1ccc(O)c(O)c1O	PfM18AAP inh-1 41.8, ALR inh 99.0 | PfM18AAP inh-2 inactive | CTSL1 confirm inactive
Cc1ccc(Nc2ccc(C(=O)O)cc2N)cc1	PfM18AAP inh-1 54.7, ALR inh 99.2 | PfM18AAP inh-2 inactive | CTSL1 confirm inactive
CSCC[C@H](NC(=O)Cc1c(C)c2c(cc(C)c3c(C)coc32)oc1=O)C(=O)O	none (no result: ZTA counter, EBNA-1 inh, HCV core dimer)
O=c1cc(-c2ccc(O)cc2)oc2c(O)c(O)c(O)c(O)c12	PfM18AAP inh-1 51.6, ALR inh 86.4 | PfM18AAP inh-2 inactive | CTSL1 confirm inactive
Cc1nnc(SCC(=O)Nc2ccc3c(c2)OCO3)[nH]c1=O	none
Nc1nc(SCC(=O)N2N=C(c3ccc(Cl)cc3)CC2c2ccco2)n[nH]1 (centres undefined)	none
O=C(Nc1ncn[nH]1)c1ccc([N+](=O)[O-])cc1[N+](=O)[O-]	PfM18AAP inh-1 44.2 (no result: ALR inh) | PfM18AAP inh-2 34.5 | CTSL1 confirm inactive
Cc1ccc(C(=O)Nc2sc(C)c(C)c2C(=O)c2ccccc2)cc1	none
FC(F)(F)c1cnc(Sc2ncn[nH]2)c(Cl)c1	PfM18AAP inh-1 92.4 | PfM18AAP inh-2 82.8 | CTSL1 confirm inactive
COc1cc(/C=C/C(=O)O)cc(S(=O)(=O)Nc2ccc3nc(C)sc3c2)c1OC	PfM18AAP inh-1 38.1 | PfM18AAP inh-2 inactive | CTSL1 confirm inactive
CCCCc1nc2n[nH]c(N)c2c2c1CSC(C)(C)C2	none (no result: ALR inh)
COc1ccc(/C=N/Nc2ncnc(Cl)c2N)cc1OC	PfM18AAP inh-1 35.2 | PfM18AAP inh-2 inactive | CTSL1 confirm inactive
O=C(O)C1CCCN1c1nc(-c2ccc(Cl)c(Cl)c2)cc(C(F)(F)F)n1 (centres undefined)	none (no result: PfM18AAP inh-1, EBNA-1 inh, HCV NS3 hel inh, HCV core dimer, ALR inh)
COCCCn1c(=O)c2ccccc2n2c(=S)[nH]nc12	PfM18AAP inh-1 35, ALR inh inconclusive | PfM18AAP inh-2 inactive | CTSL1 confirm inactive
CCOC(=O)c1ccc(CNCc2ccccc2)cc1	none
O=C(CN1CCN(S(=O)(=O)c2cc(Cl)ccc2Cl)CC1)Nc1ccc2c(c1)OCCO2	none (no result: ALR inh)
Cc1cc(Nc2nc3ccccc3nc2Cl)n(-c2ccccc2C)n1	none
Cc1[nH]n(-c2ccccc2)c(=O)c1C=Nc1cccc2cccnc12	none
CCC1(C)NC(=O)N(CC(=O)Nc2sc3c(c2C(=O)OC)CCCCC3)C1=O (centres undefined)	none
CCN(CC)c1ccc(N=Cc2cc(Br)ccc2O)cc1	ZTA counter 184.4, PfM18AAP inh-1 36.7, EBNA-1 inh 126.0 | PfM18AAP inh-2 inactive | CTSL1 confirm inactive
COCCCNC(=O)c1c(N)n(-c2ccccc2)c2nc3ccccc3nc12	none
COc1cccc(-n2c(=O)c3ccccc3n3c(=S)[nH]nc23)c1	PfM18AAP inh-1 36 | PfM18AAP inh-2 inactive | CTSL1 confirm inactive
CCN(CC)c1ccc2c(C)c(CN3CCOCC3)c(=O)oc2c1	none
Cc1c(Cl)cccc1NC(=S)Nc1ccc(S(=O)(=O)Nc2ncccn2)cc1	none (no result: ZTA counter, PfM18AAP inh-1, EBNA-1 inh, HCV NS3 hel inh, HCV core dimer)
Oc1ccc(Br)cc1C=Nc1ccc(Cl)cc1	none
O=C(CSc1ncn[nH]1)Nc1ncc(C(F)(F)F)cc1Cl	PfM18AAP inh-1 83.9 | PfM18AAP inh-2 74.4 | CTSL1 confirm inactive
CC(/C=C/c1ccccc1)=N\Nc1nc(C)cc(C)n1	PfM18AAP inh-1 39 | PfM18AAP inh-2 inactive | CTSL1 confirm inactive
Oc1ccc(/C=N/N2CCN(C3c4ccccc4-c4ccccc43)CC2)cc1O	PfM18AAP inh-1 50.5 (no result: ALR inh) | PfM18AAP inh-2 35.6 | CTSL1 confirm inactive
COc1ccc(N2CCN(C(=O)COC(=O)Cc3c(F)cccc3Cl)CC2)cc1	none (no result: PfM18AAP inh-1, HCV NS3 hel inh)
COc1ccc(-c2nc(CSCC(=O)NC3CCCc4ccccc43)c(C)o2)cc1 (centres undefined)	ALR inh inconclusive
Cc1cc(NC(=O)NC2(C(F)(F)F)Oc3ccc(Cl)cc3O2)no1 (centres undefined)	PfM18AAP inh-1 88 | PfM18AAP inh-2 83 | CTSL1 confirm inactive
COc1ccc(-n2cc(-c3ccccc3)[nH]c2=S)cc1	PfM18AAP inh-1 44, ALR inh 85 | PfM18AAP inh-2 33 | CTSL1 confirm inactive
NC(=S)Nc1ccc(Cl)c(Cl)c1	none
O=c1cccccc1NCc1ccccc1	PfM18AAP inh-1 42 | PfM18AAP inh-2 inactive | CTSL1 confirm inactive
Cc1cc(C)cc(Nc2ccc(C(=O)O)cc2N)c1	PfM18AAP inh-1 41.5 (no result: ALR inh) | PfM18AAP inh-2 inactive | CTSL1 confirm inactive
O=C(Nc1nnc(SCC(=O)N2CCCC2)s1)C1CC(=O)N(c2ccc(F)cc2)C1 (centres undefined)	none
Cc1ccc2c(CN3CCCCC3)cc(=O)oc2c1C	none
Cc1ccc(O)c(C=Nc2cc(C)ccc2O)c1	PfM18AAP inh-1 31.8 (no result: ALR inh) | PfM18AAP inh-2 37.0 | CTSL1 confirm inactive
COc1ccc(-c2nc(CN3CCN(Cc4ccccc4)CC3)c(C)o2)cc1	none
S=C(NCCCN1CCOCC1)NCCCN1CCOCC1	PfM18AAP inh-1 39 | PfM18AAP inh-2 inactive | CTSL1 confirm inactive
O=C(NNc1ccc(F)cc1F)c1c(F)cccc1Cl	PfM18AAP inh-1 33 | PfM18AAP inh-2 inactive | CTSL1 confirm inactive

Screening data: PubChem BioAssay, several laboratories
